NSD2 HMT inh: NSD2 (human) methyltransferase inhibition; 0.54% of 310,000 active; inhibition, % at 12.5 µM; NSD2 peptide methylation, AlphaScreen, 120 min; AID 743445; O96028; in the data active means inhibition above about 50%
SR-BI uptake up: enhances SR-BI lipid uptake from DiI-HDL; activation, % at 12.5 µM; AID 504775; 0.096% of 320,000 active; CHO ldlA[mSR-BI] cells, DiI-HDL uptake fluorescence, 3 h; 100 = double the neutral-control signal;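 active means mean replicate activation of at least 60% and every replicate at or above 60%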
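material = CHO ldlA[mSR-BI] cells | medium = Ham's F12 with 0.5% BSA, HEPES 25 mM, pH 7.4 | reagent = fluorescent DiI-HDL, 10 µg/mL final | compound dosing = single-point compound dose | incubation = 3 h, 37 °C | measured by = bottom-read fluorescence, 550/595 nm | measure = HDL uptake via cellular fluorescence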
ARNT-TACC3 inh: disrupts binding between human ARNT and TACC3. AID 623870. inhibition, % at 9.99 µM. AlphaScreen His-ARNT PAS-B/GST-TACC3 binding, luminescence; TACC3 fragment carries E629A point mutation. Q9Y6A5. 0.66% of 390,000 active;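 active means mean inhibition of replicates at least 50% and at least half of replicates each reaching 50%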
SR-BI DiI inh: blocks mouse SR-BI lipid uptake from DiI-HDL; Q61009; ldlA[mSR-BI] CHO cells, DiI-HDL uptake fluorescence, 3 h; inhibition, % at 12.5 µM; 0.96% of 320,000 active; AID 488896;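 active means mean replicate inhibition of at least 70% and a set share of replicates each scoring 70 or more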
Xi reactivation: reactivates the inactive X chromosome in mouse fibroblasts; XiGFP mouse fibroblasts, % GFP-positive cells imaging, 3 d; cells co-treated with 5-aza-dC sensitizer; scaled so ellipticine positive control = 100%; activation, % at 7.58 µM; 0.055% of 360,000 active;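 active means mean normalized replicate activation at least 10% and every replicate at or above 10%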
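material = 68-5-11 XiGFP fibroblast line | medium = DMEM plus 5-aza-dC sensitizer | schedule = 3 days compound exposure | benchmarks = positive control ellipticine, 6 µM final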
sPLA2-III inh: Blocks human group III sPLA2 activity; AID 743126; QFRET BODIPY PC-A2 liposome hydrolysis, fluorescence; 0.56% of 370,000 active; inhibition, % at 12.2 µM;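 active means inhibition above mean plus 3 SD of compounds lying within the high and low control bounds, cut at about 19% in these data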
A number is an active result; – = inactive; ? = inconclusive; · = no result given. An excerpt weighted towards active compounds, which were near 2% of everything screened.

SMILES | NSD2 HMT inh | SR-BI uptake up | ARNT-TACC3 inh | SR-BI DiI inh | Xi reactivation | sPLA2-III inh
COc1cccc(/C=N/NC(=O)c2ccc([N+](=O)[O-])cc2Cl)c1O | – | – | 59 | – | – | –
COc1ccc(C)cc1S(=O)(=O)N(CC(=O)NC1CCCC1)c1ccc(F)cc1 | – | – | 46 | – | – | –
CCOC(=O)c1c(NC(C)=O)sc2c(OCCN(CC)CC)c(Br)ccc12 | – | – | – | – | – | –
COc1ccc(C(=O)Nc2nc3ccc(S(C)(=O)=O)cc3s2)cc1OC | – | – | – | 78 | – | –
O=C(N/N=C/c1ccc(O)c2ncccc12)c1cccc(Br)c1 | – | – | – | 72 | – | –
O=C(CSc1nc2cc(Cl)ccc2s1)NCc1ccc2c(c1)OCO2 | – | – | – | – | – | –
COc1ccc(N2CCCC2)c(NC(=O)COc2ccccc2)c1 | – | – | – | – | – | –
Cc1cccc(C(=O)c2c(N)sc3c2CCC(C)C3)c1 (centres undefined) | – | – | – | 73 | – | –
C[C@@H]1CN([C@H](C)CO)C(=O)c2cc(NC(=O)Cn3cnnn3)ccc2O[C@@H]1CN(C)C(=O)Nc1cccc2ccccc12 | · | · | – | · | – | ·
COCC(=O)N(C)C[C@@H]1Oc2ncc(C#Cc3ccncc3)cc2C(=O)N([C@H](C)CO)C[C@@H]1C | · | · | – | · | – | ·
COc1ccccc1CNC(=O)C1(C)CCN1Cc1ccc(OC(F)(F)F)cc1 (centres undefined) | – | · | · | · | – | –
COc1ccccc1OCCn1cc(/C=N/NC(N)=S)c2ccccc21 | – | – | – | 77 | – | –
CC(=O)N1CC2(C1)[C@H](c1ccc(-c3ccccc3C)cc1)[C@H](CO)N2C(=O)CC1CC1 | · | · | · | · | – | ·
C/C(=N\NC(=O)c1ccc(C)cc1)c1c(C)[nH]n(-c2ccccc2)c1=O | – | – | · | 125 | – | –
COC(=O)C1=C(C)N(Cc2ccc(Br)cc2)C(=S)NC1c1cccc(Br)c1 (centres undefined) | · | · | · | · | – | –
NC(CO)C(=O)NNCc1ccc(O)c(O)c1O (centres undefined) | · | – | 57 | – | – | –
COc1ccccc1CNC(=O)COc1ccccc1OC | – | – | – | – | · | –
CCOC(=O)c1c(NC(=S)Nc2cc([N+](=O)[O-])ccc2OC)sc2c1CCCCC2 | – | · | · | · | · | ·
COc1ccc(/C=C2\SC(=O)N(CCC(=O)N3CCCCC3)C2=O)cc1OC | – | – | – | – | – | –
C[C@@H]1CCCCO[C@@H](CN(C)S(=O)(=O)c2ccccc2)[C@H](C)CN([C@H](C)CO)C(=O)c2cc(NC(=O)Nc3ccc(F)cc3)ccc2O1 | · | · | – | · | – | ·
Cc1ccc(S(=O)(=O)N2CCC(C(=O)N[C@@H](Cc3ccccc3)C(=O)O)CC2)cc1 | – | – | – | – | · | –
Cc1c(C(=O)N2CCCC2)oc2c1-c1nn(CC(=O)NCCCOC(C)C)cc1CC2 | 138 | – | – | – | – | –
Cc1cc(=O)oc2c1c(C)nn2-c1nn[nH]n1 | – | – | 64 | – | · | –
CCOc1ccc(C(=O)NCC(=O)OCc2cc(C(C)=O)ccc2OC)cc1 | – | – | – | 70.8 | – | –
CCOc1ccc(NC(=O)CCNC(=O)c2ccco2)cc1 | – | – | – | – | – | –
SMILES | NSD2 HMT inh | SR-BI uptake up | ARNT-TACC3 inh | SR-BI DiI inh | Xi reactivation | sPLA2-III inh
Cc1ccc(NC(=O)c2ccc3c(=O)n4c(nc3c2)CCC4)cc1S(=O)(=O)N(C)C | – | – | – | 75 | – | –
CCOc1ccc(NC(=O)CN(C)C(=O)C2CC(=O)N(c3cccc(SC)c3)C2)cc1OCC (centres undefined) | – | – | – | 72 | – | –
CCOc1ccc(C(F)(F)F)cc1NC(=O)c1ccc(OC)c([N+](=O)[O-])c1 | – | – | – | 80 | · | –
C[C@H](CO)N1C[C@H](C)[C@@H](CN(C)C(=O)Nc2ccccc2)OCCCC[C@H](C)Oc2ccc(NS(=O)(=O)c3cccs3)cc2C1=O | · | · | – | · | – | ·
COc1ccc(OC)c(/C=N/NC(=O)c2cc3c(OC)c(OC)ccc3[nH]2)c1 | – | – | – | 72 | – | –
C[C@@H]1CCCCO[C@H](CN(C)Cc2ccncc2)[C@H](C)CN([C@H](C)CO)C(=O)c2cc(N(C)C)ccc2O1 | · | · | – | · | – | ·
COc1ccccc1Nc1nc(NCCCCO)nc(N2CCCC2)n1 | · | – | – | – | – | –
Cc1noc(C)c1CCC(=O)NC1CCCN(Cc2ccc(CC(C)C)cc2)C1 (centres undefined) | – | – | – | – | – | –
COc1ccc(-c2cc(C)no2)cc1S(=O)(=O)NCc1ccc(OC(C)C)cc1 | – | – | – | – | – | –
CCn1cc(/C=C(\NC(=O)c2ccc(OC)cc2)C(=O)N2CCN(C)CC2)c2ccccc21 | – | – | 48 | – | – | –
NS(=O)(=O)c1cc(C(=O)NC2CCSc3ccccc32)ccc1Cl (centres undefined) | 180 | – | – | – | – | –
O=C(N/N=C/c1ccccc1O)c1ccncc1 | · | – | 66 | – | – | –
COc1ccc(NC(=O)c2sc3nc(N4CCCC4)c4c(c3c2N)CC(C)(C)OC4)cc1 | – | – | – | 72.6 | – | –
CCOC(=O)c1ccc(NC(=O)c2c(N)n(Cc3ccccc3)c(=O)[nH]c2=O)cc1 | · | – | – | – | – | –
COc1ccc(NC(=O)C(=O)NCCN2CCN(C(=O)c3ccc(C(C)(C)C)cc3)CC2)cc1 | · | – | – | 77 | – | –
O=C(NNC(=O)c1cc2ccccc2o1)c1ccc(Cl)cc1 | – | 510 | – | – | ? | –
COC1C(CO)OC(n2c3c(Cl)cccc3c3c4c(c5c6cccc(Cl)c6[nH]c5c32)C(=O)NC4=O)C(O)C1O (centres undefined) | · | – | – | – | 23 | –
Clc1ccc(C2=NCCn3nc4ccccc4c32)cc1 | · | – | – | – | – | –
COCc1ccc(CN2CCc3c([nH]c4ccccc34)C2C(C)(C)C)o1 (centres undefined) | – | – | 45 | – | – | –
COc1ccc(Cl)cc1NC(=O)CN(C)CC(=O)N1CC(=O)Nc2ccccc21 | – | – | – | – | – | –
CC(=O)N1[C@@H](CO)[C@@H](c2ccccc2)C12CN(Cc1ccccc1)C2 | · | · | · | · | – | ·
Cc1nccn1CC(=O)N/N=C/c1ccccc1O | – | · | 74 | · | – | –
CC(=O)Cn1c(=O)oc2ccccc21 | – | 113 | – | – | – | –
Cn1nccc1C(=O)N/N=C/c1c(O)ccc2ccccc12 | – | – | – | 105 | – | –
N#Cc1ccc(C(=O)OCC(=O)N2CCN(C(=O)c3ccco3)CC2)cc1 | – | – | – | – | – | –
Cc1nc2ccc(F)cc2cc1C(=O)Nc1ccc(Cl)c(Cl)c1 | – | – | – | – | – | –
Cc1noc(C)c1CCC(=O)NC1CCCN(Cc2ccc(Cl)cc2)C1 (centres undefined) | – | – | 46 | – | – | –
COc1cc(C(=O)Oc2ccc(/C=N/NC(=O)c3ccncc3)cc2)cc(OC)c1OC | – | – | – | 73 | – | –
COC(=O)c1sc2ncn(CC(=O)NCCc3ccc(OC)c(OC)c3)c(=O)c2c1C | – | – | · | 76 | – | –
